From ChEMBL document CHEMBL4364242, “Novel cationic bis(acylhydrazones) as modulators of Epstein-Barr virus immune evasion acting through disruption of interaction between nucleolin and G-quadruplexes of EBNA1 mRNA” (Eur J Med Chem, 2019)
The source made the active and inactive calls. The rule behind the calls is not given here.

Columns and labels:
[1] = Binding affinity to […] (unknown origin) assessed as increase in melting temperature at 1 uM by fluorescence method
Procedure, shortened: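 Labeled F-myc22-T DNA (5'-FAM/3'-TAMRA) melted with 1 μM ligand in K-1 buffer (10 mM LiAsO2Me2, 1 mM KCl, 99 mM LiCl, pH 7.3). Ramp 0.5 °C/min from 25 to 95 °C. Tm taken from first-derivative maxima and ΔTm calculated versus ligand-free control.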

human gammaherpesvirus 4 [2] = test: Binding affinity to EBNA1 G4-quadruplex in human H1299 cells assessed as EB virus EBNA1 deleted GAr expression at 10 uM incubated for 40 hrs by western blot analysis; type: cell-based
Procedure, shortened: (§1)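 H1299 cells in RPMI-1640 with 10% FBS at 37 °C, 5% CO2, transiently transfected with EBNA1 or EBNA1ΔGAr constructs, then treated with 10 μM compound (DMSO vehicle) for 40 h. Lysates taken 48 h post-transfection and western blotted with anti-EBNA1 (OT1X). Levels normalized to GAPDH; at least three repeats.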

Homo sapiens = species on record: Homo sapiens; test: Binding affinity to […] assessed as increase in melting temperature at 1 uM by fluorescence method
Procedure, shortened: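 F-25TAG-T telomeric DNA (5'-FAM/3'-TAMRA) melted with 1 μM ligand in K-100 buffer (10 mM LiAsO2Me2, 100 mM KCl, pH 7.3). Heating 25–95 °C at 0.5 °C/min. ΔTm derived from first-derivative Tm maxima relative to the no-ligand run.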

[3] = Displacement of TO from EB virus g4-EBNA1 mRNA measured after 5 mins by FID assay; set-up: species or system human gammaherpesvirus 4
Procedure, shortened: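 g4-EBNA1 RNA annealed 95 °C 5 min in K100 buffer (10 mM KAsO2Me2, 100 mM KCl, 1 mM EDTA, 1% DMSO), then mixed with TO; final 0.25 μM RNA and 0.5 μM TO, ligand 0–2.5 μM. Fluorescence read after 5 min shaking (485/520 nm), in duplicate. Displacement = 100×(1−F/F0); DC50 interpolated from the curve.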

NCI-H1299 [4] = test: Effect on OVA expression in human H1299 cells at 10 uM incubated for 40 hrs by western blot analysis; type: functional; set-up: unit not given here
Procedure, shortened: (§2)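 OVA or 235GAr-OVA constructs transiently transfected into H1299 cells, followed by 40 h exposure to 10 μM compound or DMSO. Whole-cell lysates immunoblotted with rabbit anti-OVA; signal normalized to GAPDH. Experiments repeated at least three times.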

human gammaherpesvirus 4 [5] = test: Binding affinity to EB virus F-g4-EBNA1 mRNA assessed as increase in melting temperature at 1 uM by fluorescence method
NCI-H1299 [6] = test: Effect on 235Gar-OVA expression in human H1299 cells at 10 uM incubated for 40 hrs by western blot analysis; type: functional; set-up: unit not given here; procedure, shortened: as §2
human gammaherpesvirus 4 [7] = test: Binding affinity to EBNA1 G4-quadruplex in human H1299 cells assessed as EB virus EBNA1 expression at 10 uM incubated for 40 hrs by western blot analysis; type: cell-based; procedure, shortened: as §1
[8] = Inhibition of recombinant NCL (unknown origin)/EB virusG4-EBNA1 mRNA interaction at 10 uM by RNA pull-down assay
Procedure, shortened: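 Biotin-TEG RNA (g4-EBNA1 or non-G4 GM) folded in 10 mM Tris pH 7.5, 100 mM KCl, 0.1 mM EDTA (95 °C 5 min, cooled 2 °C/min), then bound to blocked streptavidin beads. 200 ng recombinant NCL added for 90 min at room temperature with 10 μM compound or DMSO. Beads washed up to 800 mM KCl; eluates western-blotted for NCL.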

NCI-H1299 [9] = test: Cytotoxicity against OVA-over expressing human H1299 cells at 10 uM incubated for 40 hrs; type: cell-based; settings: nci-h1299, 40 h
NCI-H1299 [10] = test: Cytotoxicity against 235Gar-OVA-over expressing human H1299 cells at 10 uM incubated for 40 hrs; type: cell-based; settings: nci-h1299, 40 h

SMILES | ΔTm [1] [°C] | Activity (human gammaherpesvirus 4 [2]) | ΔTm (Homo sapiens) [°C] | IC50 [3] [nM] | Activity (NCI-H1299 [4]) | ΔTm (human gammaherpesvirus 4 [5]) [°C] | Activity (NCI-H1299 [6]) | Activity (human gammaherpesvirus 4 [7]) | Activity (human gammaherpesvirus 4 [5]) | fold change (FC) [8] | Activity (NCI-H1299 [9]) | Activity (NCI-H1299 [10])
C[n+]1ccc(/C=N/NC(=O)c2ccc3ccc4ccc(C(=O)N/N=C/c5cc[n+](C)cc5)nc4c3n2)cc1.[I-].[I-] | 15 to 30 | Active | 15 to 30 | 320 | 76 | 10 to 20 | 78 | Active | – | – | – | –
O=C(N/N=C/c1cc[n+](Cc2ccccc2)c2ccccc12)c1ccc2ccc(C(=O)N/N=C/c3cc[n+](Cc4ccccc4)c4ccccc34)nc2n1.[Br-].[Br-] | 15 to 30 | inactive | 15 to 30 | 710 | 93 | – | 106 | inactive | Active | – | – | –
C[n+]1ccc(/C=N/NC(=O)c2cccc(C(=O)N/N=C/c3cc[n+](C)cc3)n2)cc1.[I-].[I-] | – | inactive | – | 2320 | 93 | < 10 | 106 | inactive | – | – | – | –
CC[n+]1cccc2cc(/C=N/NC(=O)c3cccc(C(=O)N/N=C/c4ccc5c(ccc[n+]5CC)c4)n3)ccc21.[I-].[I-] | 15 to 30 | inactive | 15 to 30 | 740 | 98 | – | 86 | inactive | Active | – | – | –
O=C(N/N=C/c1ccc2c(ccc[n+]2Cc2ccccc2)c1)c1cc(C(=O)N/N=C/c2ccc3c(ccc[n+]3Cc3ccccc3)c2)ncn1.[Br-].[Br-] | – | Active | – | > 2500 | 137 | – | 139 | Active | – | – | – | –
C[n+]1cc(NC(=O)c2ccc3ccc4ccc(C(=O)Nc5cc6ccccc6[n+](C)c5)nc4c3n2)cc2ccccc21 | > 35 | – | > 35 | 310 | – | 30 | – | – | – | 2 | – | –
C[n+]1ccc(/C=N/NC(=O)c2cc(C(=O)N/N=C/c3cc[n+](C)cc3)ncn2)cc1.[I-].[I-] | – | inactive | – | > 2500 | 92 | – | 80 | inactive | – | – | – | –
O=C(N/N=C/c1ccc2c(ccc[n+]2Cc2ccccc2)c1)c1ccc2ccc(C(=O)N/N=C/c3ccc4c(ccc[n+]4Cc4ccccc4)c3)nc2n1.[Br-].[Br-] | 15 to 30 | inactive | 15 to 30 | 1090 | 108 | – | 104 | inactive | Active | – | – | –
O=C(N/N=C/c1cc[n+](Cc2ccccc2)c2ccccc12)c1cccc(C(=O)N/N=C/c2cc[n+](Cc3ccccc3)c3ccccc23)n1.[Br-].[Br-] | 15 to 30 | Active | 15 to 30 | 390 | 149 | – | 134 | Active | Active | – | – | –
O=C(N/N=C/c1ccc2c(ccc[n+]2Cc2ccccc2)c1)c1ccc2ccc3ccc(C(=O)N/N=C/c4ccc5c(ccc[n+]5Cc5ccccc5)c4)nc3c2n1.[Br-].[Br-] | 15 to 30 | inactive | 15 to 30 | 650 | 94 | 20 to 30 | 111 | inactive | – | – | – | –
CC[n+]1cccc2cc(/C=N/NC(=O)c3ccc4ccc5ccc(C(=O)N/N=C/c6ccc7c(ccc[n+]7CC)c6)nc5c4n3)ccc21.[I-].[I-] | 15 to 30 | inactive | 15 to 30 | 590 | 96 | 20 to 30 | 80 | inactive | – | – | – | –
C[n+]1ccc(/C=N/NC(=O)c2ccc3ccc(C(=O)N/N=C/c4cc[n+](C)cc4)nc3n2)cc1.[I-].[I-] | – | inactive | – | 930 | 99 | < 10 | 112 | inactive | – | – | – | –
C[n+]1ccc(/C=N/NC(=O)c2cc(C(=O)N/N=C/c3cc[n+](C)c4ccccc34)ncn2)c2ccccc21.[I-].[I-] | – | inactive | – | 740 | 103 | – | 89 | inactive | – | – | – | –
CC[n+]1cccc2cc(/C=N/NC(=O)c3ccc4ccc(C(=O)N/N=C/c5ccc6c(ccc[n+]6CC)c5)nc4n3)ccc21.[I-].[I-] | 15 to 30 | inactive | 15 to 30 | 800 | 111 | – | 82 | inactive | Active | – | – | –
C[n+]1ccc(C=NNC(=O)c2ccc3ccc4ccc(C(=O)NN=Cc5cc[n+](C)cc5)nc4c3n2)cc1.[I-].[I-] | – | – | – | – | – | – | – | – | – | – | Toxic | Toxic
CC[n+]1cccc2cc(/C=N/NC(=O)c3cc(C(=O)N/N=C/c4ccc5c(ccc[n+]5CC)c4)ncn3)ccc21.[I-].[I-] | – | Active | – | > 2500 | 47 | – | 48 | Active | – | – | Toxic | Toxic
O=C(N/N=C/c1cc[n+](Cc2ccccc2)c2ccccc12)c1cc(C(=O)N/N=C/c2cc[n+](Cc3ccccc3)c3ccccc23)ncn1.[Br-].[Br-] | – | inactive | – | 1240 | 106 | – | 108 | inactive | – | – | – | –
C[n+]1ccc(/C=N/NC(=O)c2ccc3ccc(C(=O)N/N=C/c4cc[n+](C)c5ccccc45)nc3n2)c2ccccc21.[I-].[I-] | 15 to 30 | inactive | 15 to 30 | 610 | 100 | – | 95 | inactive | Active | – | – | –
O=C(N/N=C/c1cc[n+](Cc2ccccc2)c2ccccc12)c1ccc2ccc3ccc(C(=O)N/N=C/c4cc[n+](Cc5ccccc5)c5ccccc45)nc3c2n1.[Br-].[Br-] | 15 to 30 | inactive | 15 to 30 | 340 | 114 | 20 to 30 | 96 | inactive | – | – | – | –
